# From ChEMBL document CHEMBL1138590, “Discovery of novel dihydro-9,10-ethano-anthracene carboxamides as glucocorticoid receptor modulators” (Bioorg Med Chem Lett, 2009)
# Key:
# Glucocorticoid receptor [1] = target: T1, Glucocorticoid receptor (Homo sapiens, UniProt P04150); assay: Displacement of FITC-dexamethasone from human recombinant glucocorticoid receptor alpha by fluorescence polarization assay
# T1 sequence (P04150 whole entry): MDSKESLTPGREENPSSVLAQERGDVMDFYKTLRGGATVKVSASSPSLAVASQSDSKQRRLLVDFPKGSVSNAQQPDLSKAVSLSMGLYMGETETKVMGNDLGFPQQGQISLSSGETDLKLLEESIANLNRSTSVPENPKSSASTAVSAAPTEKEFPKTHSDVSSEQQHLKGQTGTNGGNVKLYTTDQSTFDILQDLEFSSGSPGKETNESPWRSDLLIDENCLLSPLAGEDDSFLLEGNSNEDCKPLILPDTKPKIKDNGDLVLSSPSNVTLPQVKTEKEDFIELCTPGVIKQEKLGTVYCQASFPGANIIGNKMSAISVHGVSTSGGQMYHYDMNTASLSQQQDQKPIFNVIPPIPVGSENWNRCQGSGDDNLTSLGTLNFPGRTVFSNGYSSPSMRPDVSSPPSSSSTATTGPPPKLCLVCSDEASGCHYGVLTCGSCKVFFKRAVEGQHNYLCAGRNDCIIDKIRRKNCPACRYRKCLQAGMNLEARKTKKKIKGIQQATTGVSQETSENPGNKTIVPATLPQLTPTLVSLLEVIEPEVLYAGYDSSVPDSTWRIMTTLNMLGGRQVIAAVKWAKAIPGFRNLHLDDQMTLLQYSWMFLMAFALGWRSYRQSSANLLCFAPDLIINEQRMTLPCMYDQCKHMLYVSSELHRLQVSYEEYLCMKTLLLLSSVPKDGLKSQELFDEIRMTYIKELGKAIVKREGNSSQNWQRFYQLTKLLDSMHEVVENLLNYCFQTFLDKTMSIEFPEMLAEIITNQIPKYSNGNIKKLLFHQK
# Glucocorticoid receptor [2] = target: T1, Glucocorticoid receptor; assay: Transrepression activity at GR in PMA-stimulated human A549 cells assessed as inhibition of AP1 response element-induced luciferase reporter gene activity; type: cell-based
# [3] = target: T2, Mineralocorticoid receptor (Homo sapiens) (UniProt P08235); assay: Antagonist activity at mineralocorticoid receptor in human A549 cells assessed as inhibition of 1.25 nM aldosterone-induced effect at 0.1 uM; type: functional, cell-based
# T2 sequence (whole entry): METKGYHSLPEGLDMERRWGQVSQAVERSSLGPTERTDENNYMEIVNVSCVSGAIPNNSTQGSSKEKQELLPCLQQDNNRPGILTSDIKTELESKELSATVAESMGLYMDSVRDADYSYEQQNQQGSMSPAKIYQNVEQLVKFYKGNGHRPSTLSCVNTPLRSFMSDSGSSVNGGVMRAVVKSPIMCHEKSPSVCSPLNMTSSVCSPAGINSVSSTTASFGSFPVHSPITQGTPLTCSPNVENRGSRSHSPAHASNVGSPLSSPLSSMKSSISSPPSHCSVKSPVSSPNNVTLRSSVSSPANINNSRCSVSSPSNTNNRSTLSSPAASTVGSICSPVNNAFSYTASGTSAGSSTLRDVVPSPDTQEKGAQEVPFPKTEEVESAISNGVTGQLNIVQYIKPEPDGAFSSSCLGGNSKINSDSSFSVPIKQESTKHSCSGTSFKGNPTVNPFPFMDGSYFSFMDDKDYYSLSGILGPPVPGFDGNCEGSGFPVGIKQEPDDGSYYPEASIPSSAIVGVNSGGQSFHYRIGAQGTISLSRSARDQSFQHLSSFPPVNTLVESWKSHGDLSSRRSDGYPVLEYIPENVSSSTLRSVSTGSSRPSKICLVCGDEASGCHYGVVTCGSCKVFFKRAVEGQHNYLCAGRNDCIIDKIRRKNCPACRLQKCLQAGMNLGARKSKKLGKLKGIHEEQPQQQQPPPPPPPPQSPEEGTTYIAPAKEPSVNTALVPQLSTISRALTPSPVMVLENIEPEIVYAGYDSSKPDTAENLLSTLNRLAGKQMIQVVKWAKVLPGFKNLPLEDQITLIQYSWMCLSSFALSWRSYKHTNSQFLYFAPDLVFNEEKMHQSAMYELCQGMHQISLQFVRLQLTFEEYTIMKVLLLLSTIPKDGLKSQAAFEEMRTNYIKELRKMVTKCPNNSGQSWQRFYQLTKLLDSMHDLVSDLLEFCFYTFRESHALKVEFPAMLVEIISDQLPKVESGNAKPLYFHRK
# Progesterone receptor = target: T3, Progesterone receptor (Homo sapiens, UniProt P06401); assay: Displacement of […] from progesterone receptor by fluorescence polarization assay
# T3 sequence (P06401 whole entry): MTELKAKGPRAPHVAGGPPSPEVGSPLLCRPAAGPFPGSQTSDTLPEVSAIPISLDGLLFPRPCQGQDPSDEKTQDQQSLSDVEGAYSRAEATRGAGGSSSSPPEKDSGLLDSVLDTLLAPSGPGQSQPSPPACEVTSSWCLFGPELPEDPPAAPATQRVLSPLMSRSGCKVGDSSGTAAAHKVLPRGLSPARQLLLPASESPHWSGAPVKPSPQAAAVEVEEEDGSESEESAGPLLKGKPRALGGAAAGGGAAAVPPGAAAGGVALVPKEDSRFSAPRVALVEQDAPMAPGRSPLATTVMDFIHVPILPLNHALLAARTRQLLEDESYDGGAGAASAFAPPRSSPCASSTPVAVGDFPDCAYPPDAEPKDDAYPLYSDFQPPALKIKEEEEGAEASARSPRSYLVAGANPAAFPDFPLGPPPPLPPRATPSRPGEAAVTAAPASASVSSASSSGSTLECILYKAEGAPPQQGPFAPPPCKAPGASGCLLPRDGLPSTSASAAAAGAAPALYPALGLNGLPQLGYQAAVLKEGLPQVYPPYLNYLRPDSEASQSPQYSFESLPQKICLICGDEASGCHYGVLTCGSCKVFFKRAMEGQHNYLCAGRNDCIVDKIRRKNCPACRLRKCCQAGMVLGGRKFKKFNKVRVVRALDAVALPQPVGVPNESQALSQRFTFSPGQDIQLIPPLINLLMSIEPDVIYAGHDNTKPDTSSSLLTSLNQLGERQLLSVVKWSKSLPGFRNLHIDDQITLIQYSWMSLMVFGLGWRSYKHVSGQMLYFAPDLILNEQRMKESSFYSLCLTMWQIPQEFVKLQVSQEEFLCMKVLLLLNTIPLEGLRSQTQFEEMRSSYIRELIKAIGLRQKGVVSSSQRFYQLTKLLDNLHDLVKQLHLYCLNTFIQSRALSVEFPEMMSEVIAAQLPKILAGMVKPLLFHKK
# Procedure, shortened: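 Fluorescence polarization competition binding: the test compound competes with a fluorescently labelled ligand for binding to the full-length receptor or its ligand-binding domain. IC50 is fitted from the polarization signal with a four-parameter logistic equation. Ki is derived by Cheng–Prusoff, Ki = IC50/(1 + ligand concentration/Kd). Values are means of duplicate experiments.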
Structure (SMILES),Ki (Glucocorticoid receptor [1]) [nM],EC50 (Glucocorticoid receptor [2]) [nM],inhibition [3] [%],Ki (Progesterone receptor) [nM]
C[C@@]1(C(=O)Nc2nccs2)CC2(C#N)c3ccccc3C1c1ccccc12,0.9,243,47,34
C[C@@]1(C(=O)Nc2nccs2)CC2c3ccccc3C1c1ccccc12,1.3,115,3,147
